Data published in publication PMC10872613 (Journal of immunology (Baltimore, Md. : 1950), 2024).
“Also recorded” adds a separate entry of the source. Read-outs that look alike come from different tables or passages of the source.

What was measured:
[1] = system: bovine pancreatic trypsin; conditions: concentrations up to 200 μM; cited from earlier work
lectin pathway (LP) = assay: LP ELISA; assay type: biochemical, human; conditions: 100 μM A1, C1q-depleted serum, mannan-coated plates
classical pathway (CP) = assay: CP-specific ELISA; assay type: biochemical, human; conditions: for C4b deposition (CP activity): 100 μM compound, single-concentration screen, 2% human serum
Method in brief: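 Wells coated with human IgM received 2% (v/v) complement-preserved human serum with a two-fold test compound series (100–3.1 μM) in HBS++ plus 0.1% gelatin, 1 h at 37 °C. After TBS-T washes, deposited C4b was detected with mouse anti-C4b mAb and HRP anti-mouse IgG. Signals were normalized to uninhibited and serum-free controls. Triplicates were fit to a four-parameter dose-response model.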

[2] = biological target: T1, C1s purified from human serum (Homo sapiens, UniProt P09871); assay: Native C1s chromogenic ZGR assay; assay type: biochemical
T1 sequence (P09871 16-437 limits assumed): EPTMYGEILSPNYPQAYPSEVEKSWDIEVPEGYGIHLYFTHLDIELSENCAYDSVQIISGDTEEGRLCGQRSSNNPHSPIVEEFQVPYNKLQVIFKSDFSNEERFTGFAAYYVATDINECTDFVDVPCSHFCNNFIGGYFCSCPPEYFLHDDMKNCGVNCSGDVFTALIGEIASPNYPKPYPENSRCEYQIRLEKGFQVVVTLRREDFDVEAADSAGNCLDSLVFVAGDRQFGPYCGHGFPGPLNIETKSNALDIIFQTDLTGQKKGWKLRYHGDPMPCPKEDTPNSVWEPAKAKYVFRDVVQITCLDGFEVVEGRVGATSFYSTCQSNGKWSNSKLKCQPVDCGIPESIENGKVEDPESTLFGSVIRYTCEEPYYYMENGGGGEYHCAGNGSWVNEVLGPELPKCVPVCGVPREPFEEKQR
T1 sequence (P09871 438-688 limits assumed): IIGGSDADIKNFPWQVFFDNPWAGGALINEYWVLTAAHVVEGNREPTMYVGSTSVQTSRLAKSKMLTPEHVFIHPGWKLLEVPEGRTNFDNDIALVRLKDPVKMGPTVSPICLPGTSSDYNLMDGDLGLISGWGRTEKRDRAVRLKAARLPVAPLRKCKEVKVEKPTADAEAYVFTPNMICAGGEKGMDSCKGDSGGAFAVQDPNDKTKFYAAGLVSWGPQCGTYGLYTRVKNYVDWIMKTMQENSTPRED

Aqueous solubility = assay type: physicochemical; conditions: water
C1s = biological target: T2, C1s (Homo sapiens, UniProt P09871); assay: Cleavage of C2 by C1s; assay type: biochemical
T2 sequence (P09871 16-437 limits assumed): T1 sequence (P09871 16-437 limits assumed)
T2 sequence (P09871 438-688 limits assumed): T1 sequence (P09871 438-688 limits assumed)
Method in brief: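 Serum-derived activated C1s (6.25 nM) was mixed with a two-fold test compound series (100–1.56 μM) in HBS++ and C2 was added (0.5 mg/mL stock), 1 h at 37 °C. Products were separated by SDS-PAGE with Coomassie staining. C2b band density was corrected for total C2 and normalized to a C1s + C2 control. Triplicates were fit to a four-parameter dose-response model.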

thrombin = thrombin (Homo sapiens, UniProt P00734); assay: Thrombin chromogenic ZGR assay; assay type: biochemical
Method in brief: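 Serum-purified activated thrombin (2.7 nM) was assayed at 25 °C in 50 mM HEPES pH 7.4, 140 mM NaCl, 0.005% Tween-20, 5% DMSO with 0.59 mM DTNB. Initial ZGR hydrolysis rates were measured at four ZGR levels (~Km–9 x Km) × five inhibitor levels (0–~3.4 x Ki). Triplicate data were globally fit to a competitive inhibition model.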

Neutrophil Elastase = assay: Neutrophil elastase chromogenic assay; assay type: biochemical, human; conditions: inhibitor 0 to 29.4 μM
Method in brief: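 Neutrophil elastase purified from human sputum (6.9 nM) was run at 25 °C with inhibitor 0–29.4 μM and fixed 52 μM methoxysuccinyl-Ala-Ala-Pro-Val-p-nitroanilide (ε400 = 12.3 mM−1 cm−1). Buffer: 50 mM HEPES pH 7.4, 140 mM NaCl, 0.05% Tween-20. Microplate chromogenic read-out.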

Cathepsin-G = assay: Cathepsin G chromogenic assay; assay type: biochemical, human; conditions: inhibitor 0 to 29.4 μM; data not shown
Method in brief: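 Cathepsin G (9.5 nM) was assayed at 25 °C with inhibitor 0–29.4 μM and fixed 0.92 mM succinyl-Ala-Ala-Pro-Phe-p-nitroanilide (ε400 = 12.3 mM−1 cm−1). Buffer: 50 mM HEPES pH 7.4, 140 mM NaCl, 0.025% Tween-20, 20.7% DMSO. Microplate chromogenic read-out.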

[3] = system: CP activation by heparin-induced immune complexes; assay: CP activation by heparin-induced immune complexes in whole blood; assay type: cell-based, human; conditions: highest concentration examined (series 1,000 – 10 μM)
Method in brief: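 Healthy-donor whole blood was anticoagulated with ACD (1.4 mL per 8.6 mL blood). It was preincubated 30 min at room temperature with buffer, test compound (1000–10 μM) or B. miyamotoi FbpA-C/FbpB-C control proteins (100 μg/mL). Anti-PF4/heparin antibody KKO (50 μg/mL), PF4 (25 μg/mL) and heparin (1 U/mL) were then added, 30 min at 37 °C. Plasma was quenched with 10 mM EDTA, and C5a was measured by sandwich ELISA.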

Factor Xa = Factor Xa chromogenic ZGR assay; assay type: biochemical; conditions: inhibitor 0 to 226 μM
Method in brief: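 Buffer: 50 mM HEPES pH 7.4, 140 mM NaCl, 0.025% Tween-20, 5% DMSO, with 0.59 mM DTNB indicator. Thiol release was read chromogenically in microplates.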

mouse C1s-2SP = biological target: T3, mouse C1s-2SP (Mus musculus, UniProt Q8CG14); assay: Mouse C1s-2SP chromogenic ZGR assay; assay type: biochemical
T3 sequence (Q8CG14 357-423 limits assumed): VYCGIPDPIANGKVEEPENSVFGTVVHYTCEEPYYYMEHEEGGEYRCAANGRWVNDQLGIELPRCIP
T3 sequence (Q8CG14 438-688 limits assumed): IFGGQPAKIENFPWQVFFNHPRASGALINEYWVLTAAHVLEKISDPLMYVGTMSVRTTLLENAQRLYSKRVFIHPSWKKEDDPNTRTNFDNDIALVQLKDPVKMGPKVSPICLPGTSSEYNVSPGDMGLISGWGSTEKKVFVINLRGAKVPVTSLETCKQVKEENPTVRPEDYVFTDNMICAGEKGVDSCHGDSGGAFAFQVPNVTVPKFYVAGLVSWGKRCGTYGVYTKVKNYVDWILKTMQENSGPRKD
Method in brief: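 Recombinant mouse C1s-2SP (2.5 nM) was tested at 25 °C in 50 mM HEPES pH 7.4, 140 mM NaCl, 0.005% Tween-20, 5% DMSO, 0.44 mM DTNB. ZGR initial velocities were measured at four substrate levels (~2.3–9.4 x Km) and five inhibitor levels (0–~8.4 x Ki). Triplicate data were globally fit to a competitive inhibition model.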

[4] = biological target: T4, C1r purified from human serum (Homo sapiens, UniProt P00736); assay: C1r chromogenic ZGR assay; assay type: biochemical
T4 sequence (P00736 18-463 limits assumed): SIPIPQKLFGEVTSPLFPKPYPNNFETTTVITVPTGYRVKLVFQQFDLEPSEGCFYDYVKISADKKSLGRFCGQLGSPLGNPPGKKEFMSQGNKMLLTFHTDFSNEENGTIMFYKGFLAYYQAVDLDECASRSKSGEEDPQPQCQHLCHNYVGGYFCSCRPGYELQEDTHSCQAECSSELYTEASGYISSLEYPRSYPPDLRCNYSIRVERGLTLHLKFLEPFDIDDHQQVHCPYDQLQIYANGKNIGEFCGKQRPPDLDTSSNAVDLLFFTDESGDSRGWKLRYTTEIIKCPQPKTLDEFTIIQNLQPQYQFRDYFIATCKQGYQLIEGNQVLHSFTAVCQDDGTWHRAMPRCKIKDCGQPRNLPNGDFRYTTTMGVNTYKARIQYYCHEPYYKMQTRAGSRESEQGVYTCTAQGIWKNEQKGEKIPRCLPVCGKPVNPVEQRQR
T4 sequence (P00736 464-705 limits assumed): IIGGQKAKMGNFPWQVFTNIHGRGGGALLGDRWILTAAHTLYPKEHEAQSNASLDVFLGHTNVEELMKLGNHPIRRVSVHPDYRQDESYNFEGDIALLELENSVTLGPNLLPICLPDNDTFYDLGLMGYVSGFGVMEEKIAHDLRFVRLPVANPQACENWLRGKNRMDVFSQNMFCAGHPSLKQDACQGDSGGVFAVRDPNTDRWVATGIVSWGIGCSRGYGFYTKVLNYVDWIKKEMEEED
Method in brief: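 Human serum-derived C1r (10 nM) at 25 °C in 50 mM HEPES pH 7.4, 140 mM NaCl, 0.005% Tween-20, 10% DMSO, with 0.44 mM DTNB as indicator. Initial velocities of Z-Gly-Arg-thiobenzyl ester (ZGR) hydrolysis were read at four ZGR levels (~0.1–0.7 x Km) × five inhibitor levels (0–~0.8 x Ki) in microplates. Data (n = 3) were globally fit to a competitive inhibition model.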

C1s-2SP = biological target: T5, C1s-2SP (Homo sapiens, UniProt P09871); assay: C1s-2SP chromogenic ZGR cleavage assay; assay type: biochemical; conditions: for C1s-2SP activity (initial velocity of ZGR cleavage): 100 μM compound, single-concentration screen, compared with mean of library; for loss of activity compared to A1: Ki against human C1s-2SP relative to A1
T5 sequence (P09871 357-423 limits assumed): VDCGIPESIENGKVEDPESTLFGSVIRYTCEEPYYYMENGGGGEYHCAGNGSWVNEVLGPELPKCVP
T5 sequence (P09871 438-688 limits assumed): T1 sequence (P09871 438-688 limits assumed)
Method in brief: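 Recombinant human C1s-2SP was expressed in E. coli BL21(DE3), purified by denaturing IMAC, refolded in glutathione redox buffer and isolated by gel filtration. The enzyme (2.4 nM) was run at 25 °C in 50 mM HEPES pH 7.4, 140 mM NaCl, 0.005% Tween-20, 5% DMSO, 0.44 mM DTNB. ZGR initial velocities were read on a 4×5 grid (~0.2–1.2 x Km; inhibitor 0–~2.6 x Ki), n = 3, with a global competitive fit.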

[5] = recombinant human C1s-2SP, competitive inhibition model

N=C(N)Nc1ccc(C(=O)O)cc1 [4-guanidinobenzoic acid]
inhibition of trypsin [1]: failed to inhibit trypsin

N=C(N)c1ccc(N2CCN(c3ccccc3)CC2)nc1 [A1, 6-(4-phenylpiperazin-1-yl)pyridine-3-carboximidamide]
activity against the LP (lectin pathway (LP)): relatively weak activity against the LP compared to the CP
C4b deposition (CP activity) (classical pathway (CP)): reduced C4b deposition to less than two standard deviations below the mean; also recorded: essentially complete inhibition of C4b deposition
IC50 (classical pathway (CP); CP ELISA, C4b deposition, A1 100 – 3.1 μM): 22 µM
Ki [2]: 5.8 µM
solubility (Aqueous solubility): ≥ 10 mM
IC50 (C1s): ~85 µM
Ki (thrombin): 51.2 µM
inhibition of Neutrophil Elastase (Neutrophil Elastase): did not inhibit
inhibition of Cathepsin-G (Cathepsin-G): did not inhibit
inhibition of C5a generation [3]: ~ 75%
inhibition of Factor Xa (Factor Xa): did not inhibit
Ki (mouse C1s-2SP): 24.6 µM
Ki [4]: 842 µM
selectivity C1s over C1r ([4]; ratio of Ki values): ~ 145 fold
Ki (C1s-2SP): 8.5 µM

O=C(COC(=O)Cn1cnc2scc(-c3cccs3)c2c1=O)Nc1ccc(O)cc1 [B5]
C4b deposition (CP activity) (classical pathway (CP)): reduced C4b deposition to less than two standard deviations below the mean

I.NC(N)=NCc1ccc(CN2CCc3ccccc32)cc1 [D4]
C1s-2SP activity (initial velocity of ZGR cleavage) (C1s-2SP): failed to inhibit C1s enzyme activity

COc1ccc(CCNC(N)=NCc2ccc(OCCC(C)C)c(OC)c2)cc1.I [D10]
C1s-2SP activity (initial velocity of ZGR cleavage) (C1s-2SP): failed to inhibit C1s enzyme activity

Cl.Cl.NC(N)=NCCCN(Cc1ccc(-c2ccccc2)cc1)S(=O)(=O)CCCN=C(N)N [F2]
C1s-2SP activity (initial velocity of ZGR cleavage) (C1s-2SP): failed to inhibit C1s enzyme activity

COc1cccc(Oc2ccc(CN=C(N)Nc3ccccc3)cn2)c1.I [H1]
C1s-2SP activity (initial velocity of ZGR cleavage) (C1s-2SP): failed to inhibit C1s enzyme activity

O=C(CSc1ncnc2sc(-c3ccccc3)cc12)NC(Cc1c[nH]c2ccccc12)C(=O)O (stereo not drawn) [H9]
C1s-2SP activity (initial velocity of ZGR cleavage) (C1s-2SP): failed to inhibit C1s enzyme activity

N=C(N)c1ccc(N2CCN(c3cccc(F)c3)CC2)nc1 [meta-fluorine A1 analog]
Ki (C1s-2SP; [5]): 19.5 µM

Cc1cccc(N2CCN(c3ccc(C(=N)N)cn3)CC2)c1 [meta-methyl A1 analog]
Ki (C1s-2SP; [5]): 22.6 µM

N=C(N)c1ccc(N2CCN(c3ccc(Cl)cc3)CC2)nc1 [para-chlorine A1 analog]
loss of activity compared to A1 (C1s-2SP): > 10 fold

N=C(N)c1ccc(N2CCN(c3ccc(F)cc3)CC2)nc1 [para-fluorine A1 analog]
loss of activity compared to A1 (C1s-2SP): > 10 fold

N=C(N)c1cccnc1 [pyridine-3-carboximidamide, reference compound]
inhibition of C1s ([2]; concentrations approaching ~375 μM, data not shown): failed to detect such inhibition
